Converted amounts (≈) assume the structure as drawn. The source made the active and inactive calls. The calls are words filed in the database; no cut-off is given here.
What was measured:
[1] = system: Staphylococcus aureus; assay: Minimum inhibitory dilution of medicated rat urine tested in vitro for antibacterial activity against Staphylococcus aureus; Equal to 1:4; format: functional
[2] = system: Proteus mirabilis; assay: In vitro minimum inhibitory concentration against Proteus mirabilis; format: functional; details: Proteus mirabilis; read-out: MIC
Outline: (§1)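 Compounds were dissolved in water, or in water with the minimum DMSO needed to keep them in solution, and tested by an established dilution method. A ">" prefix means the DMSO solvent blank was inhibitory at that level.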

[3] = system: Staphylococcus aureus; assay: In vitro minimum inhibitory concentration against Staphylococcus aureus; format: functional; details: Staphylococcus aureus; read-out: MIC; outline: as §1
[4] = system: Proteus mirabilis; assay: Minimum inhibitory dilution of medicated rat urine tested in vitro for antibacterial activity against Proteus mirabilis; Less than 1:2; format: functional
[5] = system: Staphylococcus aureus; assay: Minimum inhibitory dilution of medicated rat urine tested in vitro for antibacterial activity against Staphylococcus aureus; Less than 1:2; format: functional
[6] = system: Proteus mirabilis; assay: Minimum inhibitory dilution of medicated rat urine tested in vitro for antibacterial activity against Proteus mirabilis; Equal to 1:4; format: functional
[7] = system: Staphylococcus aureus; assay: Minimum inhibitory dilution of medicated rat urine tested in vitro for antibacterial activity against Staphylococcus aureus; Equal to 1:2; format: functional
[8] = system: Staphylococcus aureus; assay: Minimum inhibitory dilution of medicated rat urine tested in vitro for antibacterial activity against Staphylococcus aureus; Equal to 1:16; format: functional
[9] = system: Proteus mirabilis; assay: Minimum inhibitory dilution of medicated rat urine tested in vitro for antibacterial activity against Proteus mirabilis; Equal to 1:128; format: functional
Outline: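 Female Sprague-Dawley rats (160–200 g), in groups of three, got 50 mg/kg orally in 1.0% gum tragacanth (1 mL/100 g), with a second 50 mg/kg dose 8 h later. Pooled 24-h urine was centrifuged, ultrafiltered and stored at −20 °C. It was serially diluted twofold in tryptose phosphate broth with inoculum (18-h culture at OD 0.1, then 1:250) and incubated 18 h at 37 °C. MID is the highest dilution without visible growth.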

[10] = system: Staphylococcus aureus; assay: Minimum inhibitory dilution of medicated rat urine tested in vitro for antibacterial activity against Staphylococcus aureus; Equal to 1:32; format: functional
[11] = system: Mus musculus; assay: Antitubercular activity (3.1 mg/kg) in the 31-day murine mice model; format: functional
Outline: (§2)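 Female Swiss mice (14–16 g), 10 per treated group and 20 infected controls, were infected i.v. with 0.1 mL of a 2 mg/mL M. tuberculosis H37Rv suspension. Oral dosing was in 0.5 mL 1.0% gum tragacanth, starting day 3 post-infection, twice daily, 5 days/week for 4 weeks. Percent survival was recorded at day 31; active meant survival consistently >80%.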

[12] = system: Mus musculus; assay: Antitubercular activity (6.25 mg/kg) in the 31-day murine mice model; format: functional; outline: as §2
[13] = system: Mus musculus; assay: Antitubercular activity (12.5 mg/kg) in the 31-day murine mice model; format: functional; outline: as §2
[14] = system: Mus musculus; assay: Antitubercular activity (25 mg/kg) in the 31-day murine mice model; format: functional; outline: as §2
[15] = system: Mus musculus; assay: Antitubercular activity (50 mg/kg) in the 31-day murine mice model; format: functional; outline: as §2
[16] = system: Proteus mirabilis; assay: Minimum inhibitory dilution of medicated rat urine tested in vitro for antibacterial activity against Proteus mirabilis; Equal to 1:8; format: functional
[17] = system: Mus musculus; assay: Antitubercular activity (12.5 mg/kg) in the 31-day murine mice model; NA=Not active; format: functional, organism-based; outline: as §2
[18] = system: Mus musculus; assay: Antitubercular activity (25 mg/kg) in the 31-day murine mice model; NA=Not active; format: functional, organism-based; outline: as §2
[19] = system: Mus musculus; assay: Antitubercular activity (6.25 mg/kg) in the 31-day murine mice model; NA=Not active; format: functional, organism-based; outline: as §2
[20] = system: Mus musculus; assay: Antitubercular activity (50 mg/kg) in the 31-day murine mice model; NA=Not active; format: functional, organism-based; outline: as §2
[21] = system: Mus musculus; assay: Antitubercular activity (100 mg/kg) in the 31-day murine mice model; NA=Not active; format: functional, organism-based; outline: as §2
[22] = system: Mus musculus; assay: Antitubercular activity (3.1 mg/kg) in the 31-day murine mice model; NA=Not active; format: functional, organism-based; outline: as §2
[23] = system: Mus musculus; assay: Antitubercular activity (100 mg/kg) in the 31-day murine mice model; format: functional; outline: as §2
[24] = system: Proteus mirabilis; assay: Minimum inhibitory dilution of medicated rat urine tested in vitro for antibacterial activity against Proteus mirabilis; Equal to 1:16; format: functional
[25] = system: Staphylococcus aureus; assay: Minimum inhibitory dilution of medicated rat urine tested in vitro for antibacterial activity against Staphylococcus aureus; Equal to 1:8; format: functional

Structure (SMILES)	MIC [2] [µg/mL]	MIC [3] [µg/mL]	MID [4]	MID [5]	other results
CC1=CC(=Nn2cccc2)C=C(C)C1=O	> 125	31.3 (≈ 156 µM)	<0.5	–	MID [1]: 0.25
CN(C)C1=CC(=O)C=C/C1=N/n1cccc1	> 125	62.5 (≈ 290 µM)	<0.5	<0.5	–
C1=CC(=Nn2cccc2)C=CC1=Nc1ccccc1	> 62.5	> 62.5	<0.5	<0.5	–
NC1=CC(=O)C=C/C1=N/n1cccc1	125 (≈ 668 µM)	15.6 (≈ 83.3 µM)	–	–	MID [6]: 0.25; MID [7]: 0.5
CC1=CC(=N/n2cccc2)/C=CC/1=N/n1cccc1	> 62.5	> 62.5	<0.5	<0.5	–
CCn1cc(C(=O)O)c(=O)c2ccc(C)nc21 [NALIDIXIC ACID]	15.6 (≈ 67.2 µM)	62.5 (≈ 269 µM)	–	–	MID [8]: 0.0625; MID [9]: 0.00781
CC(=O)Oc1ccc(Nn2cccc2)cc1	> 62.5	> 62.5	<0.5	–	MID [8]: 0.0625
O=C1C=CC(=Nn2cccc2)C=C1	62.5 (≈ 363 µM)	≤ 7.8	–	–	MID [10]: 0.03125; Survival [11]: 0%; Survival [12]: 100%; Survival [13]: 100%; MID [6]: 0.25; Survival [14]: 100%; Survival [15]: 100%
O=C(N[C@H](CO)[C@H](O)c1ccc([N+](=O)[O-])cc1)C(Cl)Cl [CHLORAMPHENICOL]	> 62.5	3.9 (≈ 12.1 µM)	–	–	MID [16]: 0.125; MID [8]: 0.0625
O=Nc1ccc(Nn2cccc2)cc1	250 (≈ 1340 µM)	125 (≈ 668 µM)	<0.5	<0.5	–
CN(c1ccc(O)cc1)n1cccc1	> 250	125 (≈ 664 µM)	<0.5	<0.5	–
Oc1ccc(Nn2cccc2)c2ccccc12	62.5 (≈ 279 µM)	≤ 7.8	< 0.5	–	MID [1]: 0.25
CC(C)(C)C1=CC(=Nn2cccc2)C=C(C(C)(C)C)C1=O	> 62.5	> 62.5	<0.5	<0.5	–
O=C1C=C/C(=N/n2cccc2)c2ccccc21	> 62.5	31.3 (≈ 141 µM)	<0.5	–	MID [7]: 0.5
Cc1ccc(C(=O)Oc2ccc(Nn3cccc3)cc2)cc1	> 250	> 250	< 0.5	–	Survival [17]: inactive; Survival [18]: inactive; MID [1]: 0.25; Survival [19]: inactive; Survival [20]: inactive; Survival [21]: inactive; Survival [22]: inactive
Oc1cccc(Nn2cccc2)c1	500 (≈ 2870 µM)	62.5 (≈ 359 µM)	<0.5	<0.5	–

Structure (SMILES)	MIC [2] [µg/mL]	MIC [3] [µg/mL]	MID [4]	MID [5]	other results
CC(=O)Oc1ccc(N(C(C)=O)n2cccc2)cc1	> 125	> 250	<0.5	–	Survival [17]: inactive; Survival [18]: inactive; Survival [19]: inactive; Survival [20]: inactive; MID [7]: 0.5; Survival [21]: inactive; Survival [22]: inactive
Oc1ccc(Nn2cccc2)c(Cl)c1	> 125	62.5 (≈ 300 µM)	0.5	<0.5	–
Cc1ccc(C)n1Nc1ccc(O)cc1	15.6 (≈ 77.1 µM)	≤ 7.8	<0.5	–	MID [1]: 0.25
[N-]=[N+]=NC1=CC(=O)C=C/C1=N/n1cccc1	> 250	125 (≈ 586 µM)	<0.5	<0.5	–
c1ccc(Nc2ccc(Nn3cccc3)cc2)cc1	> 250	31.3 (≈ 126 µM)	<0.5	<0.5	–
c1ccn(Nc2ccc(Nn3cccc3)cc2)c1	> 250	125 (≈ 525 µM)	<0.5	<0.5	Survival [12]: 0%; Survival [13]: 0%; Survival [14]: 40%; Survival [15]: 0%; Survival [23]: 0%
O=C1C=C/C(=N/n2cccc2)C(Cl)=C1	> 125	31.3 (≈ 151 µM)	<0.5	<0.5	–
Oc1ccccc1Nn1cccc1	15.6 (≈ 89.6 µM)	≤ 7.8	<0.5	<0.5	–
COc1ccc(Nn2cccc2)cc1	> 125	> 125	–	–	MID [10]: 0.03125; MID [24]: 0.0625
NNC(=O)c1ccncc1 [ISONIAZID]	–	–	–	–	Survival [11]: 100%; Survival [12]: 100%; Survival [13]: 100%
O=C(O)c1cccn1Nc1ccc(O)cc1	500 (≈ 2290 µM)	500 (≈ 2290 µM)	–	–	MID [16]: 0.125; MID [8]: 0.0625
C1=CC(=Nn2cccc2)C=CC1=Nn1cccc1	> 62.5	> 125	–	–	MID [24]: 0.0625; Survival [11]: 10%; Survival [12]: 80%; Survival [13]: 100%; Survival [14]: 100%; MID [8]: 0.0625; Survival [15]: 100%; Survival [23]: 100%
Cc1ccc(C(=O)Oc2ccc(N(C(=O)c3ccc(C)cc3)n3cccc3)cc2)cc1	> 62.5	125 (≈ 305 µM)	<0.5	<0.5	Survival [17]: inactive; Survival [18]: inactive; Survival [19]: inactive; Survival [20]: inactive; Survival [21]: inactive; Survival [22]: inactive
O=C1CN(/N=C/c2ccc([N+](=O)[O-])o2)C(=O)N1 [NITROFURANTOIN]	> 62.5	15.6 (≈ 65.5 µM)	–	–	MID [10]: 0.03125
Cc1ccc(C)n1N=C1C=CC(=O)C=C1	62.5 (≈ 312 µM)	≤ 7.8	<0.5	–	MID [7]: 0.5
Oc1ccc(Nn2cccc2)cc1O	62.5 (≈ 329 µM)	≤ 7.8	<0.5	–	MID [25]: 0.125

— ChEMBL document CHEMBL1121743, “Synthesis and antibacterial activity of 1-(arylamino)-1H-pyrroles and 4-(1H-pyrrol-1-ylimino)-2,5-cyclohexadienes” (1981)
